Assay results from ChEMBL document CHEMBL4007509, “Structural Optimizations of Thieno[3,2-b]pyrrole Derivatives for the Development of Metabolically Stable Inhibitors of Chikungunya Virus” (J Med Chem, 2017).
The source made the active and inactive calls. No cut-off for these calls is given here.

Tests used:
Liver = assay: Intrinsic clearance in human liver microsomes; assay type: ADME, microsome
In short: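 Intrinsic clearance was measured in human liver microsome incubation and expressed in μL min−1 mg−1 microsomal protein.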

[1] = Half life in human liver microsomes; assay type: ADME, microsome
In short: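 Compounds were incubated with human liver microsomes. Half-life = ln(2)/slope, where the slope is ln(% detected) plotted against time, using the mean of at least 3 independent experiments.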

Chikungunya virus [2] = assay: Antiviral activity against full length gluc-tagged Chikungunya virus IMT infected in human BJ cells assessed as reduction in virus infection after 24 hrs by gaussia luciferase reporter gene assay; assay type: functional, cell-based
[3] = Plasma concentration in C57BL/6 mouse at 3 mg/kg, iv administered as single dose measured within 1 hr post dose by HPLC-MS/MS analysis; assay type: ADME, organism-based
In short: (§1)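 Male C57BL/6 mice received a single 3 mg/kg iv or 10 mg/kg po dose in 5% DMSO/70% PEG400/25% water. Plasma was sampled at set times over 24 h and analysed by HPLC-MS/MS, with a quantification limit of 0.5 ng/mL. Values are mean ± SD of three mice.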

Chikungunya virus [4] = assay: Antiviral activity against full length Gaussia princeps Gluc-tagged Chikungunya virus IMT infected in HEK293T cells assessed as reduction in virus infection after 24 hrs by Gaussia luciferase reporter gene assay; assay type: functional, cell-based; conditions: HEK-293T
[5] = Cytotoxicity against HEK293T cells assessed as reduction in cell viability after 24 hrs by CellTiter-Glo luminescent assay; assay type: cell-based, HEK-293T; conditions: human
In short: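 HEK 293T cell viability was measured by CellTiter-Glo luminescence after 24 h exposure to serial dilutions. Data were normalized to untreated cells (100%) and reagent background (0%). CC50, the concentration reducing viability by 50%, came from a five-parameter asymmetric fit.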

[6] = Terminal half life in C57BL/6 mouse at 3 mg/kg, iv; assay type: ADME, organism-based; conditions: in vivo, read-out: beta t1/2 (converted)
In short: (§2)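 Male C57BL/6 mice received a single 3 mg/kg iv or 10 mg/kg po dose of a solution in 5% DMSO, 70% PEG400 and 25% water. Results are terminal half-life (h), plasma clearance (mL min−1 kg−1), Vss (L/kg), Tmax (h), Cmax (ng/mL) and oral bioavailability. Values are mean ± SD of three mice.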

Chikungunya virus [7] = assay: Antiviral activity against full length gluc-tagged Chikungunya virus 2008 Singapore SGP11 infected in HEK293T cells assessed as reduction in virus infection after 24 hrs by gaussia luciferase reporter gene assay; assay type: functional, cell-based; conditions: 2008 Singapore SGP11, HEK-293T
[8] = Cmax in C57BL/6 mouse at 10 mg/kg, po; assay type: ADME, organism-based; set-up: dose 10 mg/kg, route oral; conditions: in vivo; in short: as §2
[9] = Plasma clearance in C57BL/6 mouse at 3 mg/kg, iv; assay type: ADME, organism-based; in short: as §2
[10] = Plasma concentration in C57BL/6 mouse at 10 mg/kg, po administered as single dose measured within 1 hr post dose by HPLC-MS/MS analysis; assay type: ADME, organism-based; in short: as §1
[11] = Plasma concentration in C57BL/6 mouse at 10 mg/kg, po administered as single dose measured at 24 hrs by HPLC-MS/MS analysis; assay type: ADME, organism-based; in short: as §1
Chikungunya virus [12] = assay: Antiviral activity against wild type Chikungunya virus IMT infected in HEK293T cells at 5 uM administered 2 to 12 hrs post infection measured after 24 hrs post infection by alpha virus detection based FITC immunofluorescence-based single cell quantification high content screening assay; assay type: functional
Chikungunya virus [13] = assay: (§3) Antiviral activity against wild type Chikungunya virus IMT infected in HEK293T cells at 5 uM administered 2 to 4 hrs prior to infection followed by cels incubation in absence of compound from 0 hrs post infection onwards measured after 24 hrs by measured after 24 hrs post infection by FITC immunofluorescence-based single cell quantification high content screening assay; assay type: functional
Chikungunya virus [14] = assay: Antiviral activity against wild type Chikungunya virus IMT infected in HEK293T cells administered during virus adsorption stage (0 hrs post infection) measured after 24 hrs post infection by FITC immunofluorescence-based single cell quantification high content screening assay; assay type: functional
[15] = Selectivity index, ratio of CC50 for HEK293T cells to EC50 for full length Gaussia princeps Gluc-tagged Chikungunya virus IMT; assay type: toxicity; conditions: human, read-out: Ratio CC50/EC50
Sindbis virus = assay: Antiviral activity against Sindbis virus infected in HEK293T cells assessed as reduction in virus infection after 24 hrs by FITC-based assay; assay type: functional, cell-based; conditions: HEK-293T
In short: (§4)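 This was a pan-alphavirus panel against ONNV and SINV, read by immunofluorescence-based high content screen. Serial dilutions were normalized to untreated infection (100%) and noninfected cells (0%). The EC50, the concentration inhibiting 50% infectivity, came from a five-parameter asymmetric dose-response fit.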

Onyong-nyong virus = assay: Antiviral activity against O'nyong-nyong virus Chad infected in HEK293T cells assessed as reduction in virus infection after 24 hrs by FITC-based assay; assay type: functional, cell-based; conditions: HEK-293T; in short: as §4
Chikungunya virus [16] = assay: Antiviral activity against Chikungunya virus IMT infected in HEK 293T cells assessed as reduction in viral load measured up to 24 hrs by qRT-PCR analysis; assay type: functional, cell-based
[17] = Volume of distribution in steady state in C57BL/6 mouse at 3 mg/kg, iv; assay type: ADME, organism-based; conditions: in vivo, read-out: Vdss; in short: as §2
Chikungunya virus [18] = assay: Antiviral activity against Chikungunya virus IMT infected in HEK 293T cells assessed as reduction in viral load measured up to 24 hrs by qRT-PCR analysis relative to control; assay type: functional, cell-based
Chikungunya virus [19] = assay: Antiviral activity against wild type Chikungunya virus IMT infected in HEK293T cells administered 2 to 12 hrs post infection measured after 24 hrs post infection by FITC immunofluorescence-based single cell quantification high content screening assay; assay type: functional
[20] = Cytotoxicity against human BJ cells assessed as reduction in cell viability after 24 hrs by CellTiter-Glo luminescent assay; assay type: cell-based
In short: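 BJ human fibroblast viability was measured by CellTiter-Glo luminescence after 24 h exposure to serial dilutions. Data were normalized to untreated cells (100%) and reagent background (0%). CC50 came from a five-parameter asymmetric fit.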

[21] = Plasma concentration in C57BL/6 mouse at 3 mg/kg, iv administered as single dose measured at 24 hrs by HPLC-MS/MS analysis; assay type: ADME, organism-based; in short: as §1
Chikungunya virus [22] = assay: Antiviral activity against wild type Chikungunya virus IMT infected in HEK293T cells assessed as reduction in virus infection after 24 hrs by FITC immunofluorescence-based single cell quantification high content screening assay; assay type: functional; conditions: HEK-293T
[23] = Selectivity index, ratio of CC50 for human BJ cells to EC50 for full length Gaussia princeps Gluc-tagged Chikungunya virus IMT; assay type: toxicity; conditions: read-out: Ratio CC50/EC50
Chikungunya virus [24] = assay: Antiviral activity against wild type Chikungunya virus IMT infected in HEK293T cells administered 2 to 4 hrs prior to infection measured after 24 hrs post infection by FITC immunofluorescence-based single cell quantification high content screening assay; assay type: functional; conditions: HEK-293T
Chikungunya virus [25] = assay: Antiviral activity against full length gluc-tagged Chikungunya virus 2013 Caribbean CNR20235 infected in HEK293T cells assessed as reduction in virus infection after 24 hrs by gaussia luciferase reporter gene assay; assay type: functional, cell-based; conditions: 2013 Caribbean CNR20235, HEK-293T
[26] = Terminal half life in C57BL/6 mouse at 10 mg/kg, po; assay type: ADME, organism-based; conditions: in vivo, read-out: beta t1/2 (converted); in short: as §2
[27] = Oral bioavailability in C57BL/6 mouse at 10 mg/kg; assay type: ADME, organism-based; conditions: in vivo; in short: as §2
Chikungunya virus [28] = assay: as §3, with “cells” for “cells at 5 uM”; assay type: functional; conditions: HEK-293T
Chikungunya virus [29] = assay: Antiviral activity against Chikungunya virus IMT infected in HEK 293T cells assessed as reduction in viral load at 5 uM measured up to 24 hrs by qRT-PCR analysis relative to control; assay type: functional
[30] = Tmax in C57BL/6 mouse at 10 mg/kg, po; assay type: ADME, organism-based; conditions: in vivo; in short: as §2

Question: For `CCCNC(=O)C1CCN(C(=O)c2cc3sc(-c4ccccc4)cc3n2Cc2ccc(OC)cc2)CC1`, which CLH (Liver) is on record?
Answer: The CLH was 31.4 µL/min.

Question: What about the half-life [1] of the same molecule?
Answer: The half-life was 0.737 h.

Question: And the EC50 (Chikungunya virus [2])?
Answer: The EC50 was 5.07 µM.

Question: And the concentration at 1 h [3]?
Answer: The concentration at 1 h was 2000 nM.

Question: And the EC50 (Chikungunya virus [4])?
Answer: Its EC50 is 3.3 µM.

Question: What about the CC50 at 24 h [5] of the same molecule?
Answer: The CC50 at 24 h was > 100 µM.

Question: And the half-life [6]?
Answer: The half-life was 2.07 h.

Question: What about the EC50 (Chikungunya virus [7]) of the same molecule?
Answer: Its EC50 is 2.26 µM.

Question: And the Cmax [8]?
Answer: The Cmax was 720 ng/mL.

Question: What about the clearance [9] of the same molecule?
Answer: The clearance was 18.6 mL/min/kg.

Question: And the concentration at 1 h [10]?
Answer: The concentration at 1 h was 2000 nM.

Question: What about the concentration at 24 h [11] of the same molecule?
Answer: Its concentration at 24 h is < 0.5 ng/mL.

Question: What about the Activity (Chikungunya virus [12]) of the same molecule?
Answer: The Activity was “inactive”.

Question: What about the Activity (Chikungunya virus [13]) of the same molecule?
Answer: The Activity was “inactive”.

Question: And the Activity (Chikungunya virus [14])?
Answer: The Activity was “Active”.

Question: And the selectivity ratio [15]?
Answer: The selectivity ratio was > 20.

Question: And the EC50 (Sindbis virus)?
Answer: Its EC50 is 1.65 µM.

Question: What about the EC50 (Onyong-nyong virus) of the same molecule?
Answer: Its EC50 is 3.24 µM.

Question: What about the inhibition (Chikungunya virus [16]) of the same molecule?
Answer: The inhibition was “Dose-dependent effect”.

Question: What about the Vd [17] of the same molecule?
Answer: The Vd was 2.45 L/kg.

Question: What about the Activity (Chikungunya virus [18]) of the same molecule?
Answer: Its Activity is “Dose-dependent effect”.

Question: And the Activity (Chikungunya virus [19])?
Answer: The Activity was “Active”.

Question: What about the CC50 at 24 h [20] of the same molecule?
Answer: Its CC50 at 24 h is > 100 µM.

Question: What about the concentration at 24 h [21] of the same molecule?
Answer: The concentration at 24 h was < 0.5 ng/mL.

Question: What about the EC50 (Chikungunya virus [22]) of the same molecule?
Answer: The EC50 was 4.03 µM.

Question: What about the selectivity ratio [23] of the same molecule?
Answer: Its selectivity ratio is > 20.

Question: And the EC50 (Chikungunya virus [24])?
Answer: The EC50 was 2.5 µM.

Question: What about the EC50 (Chikungunya virus [25]) of the same molecule?
Answer: The EC50 was 2.18 µM.

Question: What about the half-life [26] of the same molecule?
Answer: The half-life was 2.37 h.

Question: What about the bioavailability [27] of the same molecule?
Answer: Its bioavailability is 22%.

Question: And the EC50 (Chikungunya virus [28])?
Answer: The EC50 was 14 to 15 µM.

Question: And the “fold change (FC)” value (Chikungunya virus [29])?
Answer: The value was >50.

Question: What about the Tmax [30] of the same molecule?
Answer: Its Tmax is 0.667 h.
